“Also recorded” adds a separate entry of the source. Values belong to the compound of their own block, whether it stands above or below them.
Tests used:
PARP-1 = PARP-1 (Homo sapiens, UniProt P09874); assay: PARP-1 inhibition assay; type: biochemical
Water solubility = type: physicochemical
[1] = test system: BRCA2-deficient DT40 cells; assay: DT40 cell viability; type: cell-based, Chicken; settings: 72 h
wild-type DT40 cells = assay: DT40 cell viability; type: cell-based, Chicken; settings: 72 h, veliparib up to 10 μM
Method in brief: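 Chicken DT40 B-cell lines from an academic lab. 200 cells per well, continuously exposed to a range of drug concentrations for 72 h, in triplicate. Viability read by ATP content: one-step luciferase reagent added, luminescence read after 5 min. Viability is the treated ATP level over untreated ATP level × 100, with untreated set to 100%. SD from n = 3.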

[2] = test system: PARP-1-deficient DT40 cells; assay: DT40 cell viability; type: cell-based, Chicken; settings: 72 h, veliparib up to 10 μM

PARP-1, sequence (P09874 whole entry): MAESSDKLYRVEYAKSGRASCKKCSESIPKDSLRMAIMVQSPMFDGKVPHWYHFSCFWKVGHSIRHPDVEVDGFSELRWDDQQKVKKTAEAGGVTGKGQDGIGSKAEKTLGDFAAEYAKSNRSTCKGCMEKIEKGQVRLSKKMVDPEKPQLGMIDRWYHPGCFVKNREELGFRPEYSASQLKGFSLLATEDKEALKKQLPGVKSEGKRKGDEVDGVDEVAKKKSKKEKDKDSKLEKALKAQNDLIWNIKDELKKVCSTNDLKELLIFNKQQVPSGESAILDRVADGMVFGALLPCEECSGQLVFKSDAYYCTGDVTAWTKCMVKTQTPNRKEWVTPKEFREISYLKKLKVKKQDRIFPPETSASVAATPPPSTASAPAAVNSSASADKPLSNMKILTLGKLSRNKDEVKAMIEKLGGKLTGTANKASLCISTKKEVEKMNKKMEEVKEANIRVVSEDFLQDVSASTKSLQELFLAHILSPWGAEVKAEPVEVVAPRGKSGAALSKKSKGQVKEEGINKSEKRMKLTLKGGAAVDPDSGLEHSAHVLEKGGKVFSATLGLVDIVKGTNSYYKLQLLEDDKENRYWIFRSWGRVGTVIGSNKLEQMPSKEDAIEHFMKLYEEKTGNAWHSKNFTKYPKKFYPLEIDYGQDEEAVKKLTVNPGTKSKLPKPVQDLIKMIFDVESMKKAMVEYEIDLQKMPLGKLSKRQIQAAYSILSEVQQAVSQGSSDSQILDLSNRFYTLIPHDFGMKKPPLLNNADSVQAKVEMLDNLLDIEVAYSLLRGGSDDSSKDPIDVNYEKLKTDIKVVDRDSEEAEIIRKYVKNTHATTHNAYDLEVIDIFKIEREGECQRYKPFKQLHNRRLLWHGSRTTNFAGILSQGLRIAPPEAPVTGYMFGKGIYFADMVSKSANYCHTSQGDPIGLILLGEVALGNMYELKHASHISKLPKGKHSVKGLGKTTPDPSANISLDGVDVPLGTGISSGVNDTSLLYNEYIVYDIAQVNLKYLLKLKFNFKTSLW

times more potent (PARP-1; 67 vs ethyl analogue 65): ~3 times
Compound: NC(=O)c1cccc2c1O/C(=C\c1ccc(OCCCN3CCOCC3)cc1)C2=O [Compound 67, (Z)-2-[4′-(3-Morpholin-4-ylpropoxy)benzylidene]-3-oxo-2,3-dihydrobenzofuran-7-carboxamide]

water solubility, result in words (Water solubility): water-soluble
Compound: CN1CCN(CCS(=O)(=O)Nc2ccc(/C=C3\Oc4c(C(N)=O)cccc4C3=O)cc2)CC1 [Compound 72, (Z)-2-{4-[2-(4-Methylpiperazin-1-yl)ethanesulfonylamino]benzylidene}-3-oxo-2,3-dihydrobenzofuran-7-carboxamide]

Compound: NC(=O)c1cccc2c1O/C(=C\c1cc(O)ccc1O)C2=O [Compound 61, (Z)-2-(2′,5′-Dihydroxybenzylidene)-3-oxo-2,3-dihydrobenzofuran-7-carboxamide]
PARP-1 inhibition, result in words (PARP-1): poor inhibition; also recorded: complete loss of potency

fold less potent (PARP-1; 65 vs 64): 4 fold
Compound: NC(=O)c1cccc2c1O/C(=C\c1ccc(OCCN3CCOCC3)cc1)C2=O [Compound 65, (Z)-2-[4′-(2-Morpholin-4-ylethoxy)benzylidene]-3-oxo-2,3-dihydrobenzofuran-7-carboxamide]

fold more potent (PARP-1; rac-13c vs 13a): 4 fold
Compound: CC1Cc2cc(F)cc(C(N)=O)c2O1 (racemic) [rac-13c, 5-Fluoro-2-methyl-2,3-dihydrobenzofuran-7-carboxamide]

fold increase in inhibition (PARP-1; rac-28 vs rac-13a): 2 fold
Compound: CC1Cc2c(N)ccc(C(N)=O)c2O1 (racemic) [rac-28, 4-Amino-2-methyl-2,3-dihydrobenzofuran-7-carboxamide]

fold improvement in potency (PARP-1; 68 vs 65): 9 fold
Compound: NC(=O)c1cccc2c1O/C(=C\c1ccc(OCC(=O)N3CCOCC3)cc1)C2=O [Compound 68, (Z)-2-[4′-(2-Morpholin-4-yl-2-oxoethoxy)benzylidene]-3-oxo-2,3-dihydrobenzofuran-7-carboxamide]

PARP-1 inhibition, result in words (PARP-1): inactive
Compound: CC1Cc2cc(N)cc(C(N)=O)c2O1 (stereo not shown) [Compound 15, 5-Amino-2-methyl-2,3-dihydrobenzofuran-7-carboxamide]

Compound: NC(=O)c1cccc2c1O/C(=C\c1cc(O)cc(O)c1)C2=O [Compound 60, (Z)-2-(3′,5′-Dihydroxybenzylidene)-3-oxo-2,3-dihydrobenzofuran-7-carboxamide]
PARP-1 inhibition, result in words (PARP-1): poor inhibition; also recorded: complete loss of potency

PARP-1 inhibition, result in words (PARP-1): Poor inhibition
Compound: NC(=O)c1cccc2c1O/C(=C\c1ccccc1O)C2=O [Compound 55, (Z)-2-(2′-Hydroxybenzylidene)-3-oxo-2,3-dihydrobenzofuran-7-carboxamide]

PARP-1 inhibition, result in words (PARP-1): inactive
Compound: Cc1cc2c(c(C(N)=O)c1)OC(C)C2 (stereo not shown) [Compound 13b, 2,5-Dimethyl-2,3-dihydrobenzofuran-7-carboxamide]

fold reduced inhibitory activity (PARP-1; 54 vs 57): 4 fold
Compound: COc1ccc(/C=C2\Oc3c(C(N)=O)cccc3C2=O)cc1 [Compound 54, (Z)-2-(4′-Methoxybenzylidene)-3-oxo-2,3-dihydrobenzofuran-7-carboxamide]

water solubility, result in words (Water solubility): water-soluble
Compound: CN1CCN(CCOc2ccc(/C=C3\Oc4c(C(N)=O)cccc4C3=O)cc2)CC1 [Compound 66, (Z)-2-{4′-[2-(4-Methylpiperazin-1-yl)ethoxy]benzylidene}-3-oxo-2,3-dihydrobenzofuran-7-carboxamide]
cytotoxicity, result in words [1]: selective cytotoxicity; also recorded: selectively killed; also recorded: selectively active
cytotoxicity, result in words (wild-type DT40 cells): minimally cytotoxic
cytotoxicity, result in words [2]: minimally cytotoxic

fold improvement in potency (PARP-1; 58 vs core 36): 30 fold
Compound: NC(=O)c1cccc2c1O/C(=C\c1ccc(O)c(O)c1)C2=O [Compound 58, (Z)-2-(3′,4′-Dihydroxybenzylidene)-3-oxo-2,3-dihydrobenzofuran-7-carboxamide]

fold more potent (PARP-1; 20 vs initial lead 3): ~5 fold
Compound: NC(=O)c1cc(F)cc2c1OCC2 [Compound 20, 5-Fluoro-2,3-dihydrobenzofuran-7-carboxamide]

PARP-1 inhibition, result in words (PARP-1): inactive
Compound: CC1Cc2cc([N+](=O)[O-])cc(C(N)=O)c2O1 (stereo not shown) [Compound 14, 2-Methyl-5-nitro-2,3-dihydrobenzofuran-7-carboxamide]

Reference: PMC4094269 (Journal of Medicinal Chemistry, 2014)
